This is an account of results in ChEMBL document CHEMBL3414539, “Quantum chemistry calculation-aided structural optimization of combretastatin A-4-like tubulin polymerization inhibitors: improved stability and biological activity” (J Med Chem, 2015).

One series deals with Tubulin (Bos taurus, UniProt Q6B856+Q862L2+Q862F3). The experiment in a line: Inhibition of bovine brain tubulin polymerization incubated for 60 mins by microplate reader based turbidimetry.
Series [1] in a line: Stability assessed as cis-trans isomerization equilibrium at 1.5 x 10^-2 M under natural light conditions after 7 days by LC-HRMS method. The class given is physicochemical. The following applies: 168 h, 15000 µM.
Series [2] concerns HT-29. Briefly: Growth inhibition of human HT-29 cells by MTT assay. The class given is functional, cell-based. An outline of the steps:
(§1)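 MTT assay in SKOV3 ovarian and HT-29 colon carcinoma cells, absorbance read at 570 nm. Triplicate wells in at least three independent assays; average IC50 reported.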
In general terms: Tetrazolium dyes change colour on reduction, which living cells bring about.

Series [3] is described as follows: Stability assessed as cis-trans isomerization equilibrium by mesuring remaining compound level at 1.5 x 10^-2 M exposed to UV-visible light irradiation after 1.5 hrs by LC-HRMS method. The conditions noted are these: read-out: Stability. Format: physicochemical.
Series [4] in a line: Stability assessed as cis-trans isomerization equilibrium by mesuring remaining compound level at 1.5 x 10^-2 M exposed to UV-visible light irradiation after 22 hrs by LC-HRMS method. Format: physicochemical. The following applies: read-out: Stability.
Another series relates to SK-OV-3. Briefly: Growth inhibition of human SKOV3 cells by MTT assay. Format: functional, cell-based. An outline of the steps:
as §1

The subject of series [5] is HT-29. Briefly: Antitumor activity against human HT-29 cells xenografted in BALB/c mouse assessed as reduction in tumor volume at 150 mg/kg, ip administered once daily for 18 days. The class given is functional. The following applies: route intraperitoneal. An outline of the steps: (§2)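 Female BALB/c nude mice (18–20 g) bearing HT-29 xenografts of around 100 mm³, randomized into six animals/treatment and twelve controls. Drug or vehicle given ip once a day for 18 days. Tumor volume and body weight recorded on d0 and d18. T/C (%) derived from relative tumor volume (Vt/Vo). Body weight change given as mean in g.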
On the technique in general: In xenograft studies the graft and the host belong to different species.

For series [6], the system named is HT-29. The experiment in a line: Antitumor activity against human HT-29 cells xenografted in BALB/c mouse assessed as reduction in tumor volume at 50 and 150 mg/kg, ip administered once daily and measured on day 18. Format: functional, organism-based. Details: dose 150 mg/kg. The method in brief:
as §2

Series [7] concerns Mus musculus. The experiment in a line: Toxicity in human HT-29 cells xenografted BALB/c mouse assessed as change in body weight at 150 mg/kg, ip administered once daily for 18 days (reference value: 2.5 g). The class given is organism-based. The arrangement: dose 150 mg/kg, route intraperitoneal. The conditions noted are these: in vivo, 432 h. The method in brief: as §2
The test system of series [8] is HT-29. Briefly: Antitumor activity against human HT-29 cells xenografted in BALB/c mouse assessed as reduction in tumor volume at 50 mg/kg, ip administered once daily for 18 days. Format: functional. The following applies: route intraperitoneal. An outline of the steps: as §2
The subject of series [9] is Mus musculus. Briefly: Toxicity in human HT-29 cells xenografted BALB/c mouse assessed as change in body weight at 50 mg/kg, ip administered once daily for 18 days (reference value: 2.5 g). The arrangement: dose 50 mg/kg, route intraperitoneal. The following applies: in vivo, 432 h. The class given is organism-based.

pIC50: −log10 of the molar value.

As a reminder, the IC50 is the point on the concentration scale where inhibition reaches its midpoint. Low values mean greater potency in that assay, high ones weaker potency in that assay. Broadly, the pIC50 is the negative decadic logarithm of the IC50, by convention in mol/L. High values mean a small IC50, low ones a large IC50. Take `COc1ccc(/C=C2\c3cc(OC)c(OC)c(OC)c3CC[C@@H]2O)cc1`: the IC50 against Tubulin was > 10000 nM. Also, in [1], the Stability entry was “Stable”. Also, the pIC50 was 5.61 in the series with HT-29 [2] and 5.15 with SK-OV-3. Further, the remaining at 1.5 h, 15000 µM in [3] came out at 99.4%. The remaining at 22 h, 15000 µM in series [4] was determined as 92.6%.

A word on the T/C: it is the result in the treated group divided by that in the control group, in per cent. On to `COc1ccc2c(c1)CC[C@H](O)/C2=C/c1cc(OC)c(OC)c(OC)c1`, for which the T/C in the series on HT-29 [5] is 37%; in the series with HT-29 [8], 61%. Besides, the concentration for half-maximal inhibition (IC50) against Tubulin is 410 nM. Further, the Stability entry in series [1] is given as “Stable”. The inhibition result in the series with HT-29 [6] is “Dose-dependent effect”. The Activity was found to be 1.8 g in the series with Mus musculus [7] and 2.3 g in the series on Mus musculus [9]. Also, the negative logarithm of the IC50 (pIC50) in the series on HT-29 [2] and with SK-OV-3 was 9.00 each time. In addition, in series [3], the remaining at 1.5 h, 15000 µM turned out to be 98.9%. Also, the remaining at 22 h, 15000 µM in [4] amounted to 90.2%.

As for `COc1ccc(/C=C2\c3cc(OC)c(OC)c(OC)c3CC[C@H]2O)cc1C`, the values for the pIC50 in the series with HT-29 [2] and in the series on SK-OV-3 were 5.40 and 5.87, respectively.

In the case of `COc1ccc(/C=C2\c3cc(OC)c(OC)c(OC)c3CC[C@H]2O)cc1C(N)=O`, the pIC50 in the series on HT-29 [2] is 6.26; with SK-OV-3, 5.72.

Regarding `COc1ccc(/C=C2\c3cc(OC)c(OC)c(OC)c3CC[C@@H]2O)cc1C#N`, the figures for the pIC50 in the series on HT-29 [2] and in the series on SK-OV-3 were 8.30 and 7.70, respectively.

As for `COc1ccc(/C=C2\c3cc(OC)c(OC)c(OC)c3CC[C@H]2O)cc1`, the half-inhibitory concentration (IC50) at Tubulin was > 10000 nM. Moreover, the Stability result in series [1] is listed as “Stable”. The figures for the negative-log IC50 (pIC50) in the series on HT-29 [2] and in the series with SK-OV-3 were 5.59 and 5.42, respectively. Moreover, in series [3], the remaining at 1.5 h, 15000 µM came to 99.1%. The remaining at 22 h, 15000 µM in series [4] was 93%.

For `COc1ccc(/C=C2\c3cc(OC)c(OC)c(OC)c3CC[C@H]2O)cc1C#N`, the results for the pIC50 in the series with HT-29 [2] and with SK-OV-3 were 6.70 and 6.22, respectively.

With `COc1ccc(/C=C2\c3cc(OC)c(OC)c(OC)c3CC[C@H]2O)cc1N`, the figures for the negative-log IC50 (pIC50) in the series on HT-29 [2] and in the series with SK-OV-3 were 6.04 and 5.73, respectively.

In the case of `COc1ccc(/C=C\c2cc(OC)c(OC)c(OC)c2)cc1O` [COMBRETASTATIN A4], the Stability result in [1] was “Stable”. The negative-log IC50 (pIC50) with HT-29 [2] and with SK-OV-3 was 9.00 each time. The T/C in the series on HT-29 [8] came to 52%. The Activity with Mus musculus [9] worked out at 1.7 g. Further, the remaining at 1.5 h, 15000 µM in [3] came out at 99.1%. In series [4], the remaining at 22 h, 15000 µM was 84%.

On to `COc1ccc(/C=C2\c3cc(OC)c(OC)c(OC)c3CC[C@H]2O)cc1F`, for which the negative logarithm of the IC50 (pIC50) was 6.66 in the series on HT-29 [2] and 6.14 in the series on SK-OV-3.

At Tubulin, `COc1ccc(/C=C2\c3cc(OC)c(OC)c(OC)c3CC[C@@H]2O)cc1F` showed an IC50 of 5700 nM. Also, the negative logarithm of the IC50 (pIC50) in the series on HT-29 [2] is 8.52; with SK-OV-3, 9.00.

Consider `COc1ccc(/C=C2\c3cc(OC)c(OC)c(OC)c3CC[C@@H]2O)cc1C`, for which the negative logarithm of the IC50 (pIC50) with HT-29 [2] was 5.59; with SK-OV-3, 6.14.

Turning to `COc1ccc(/C=C2\c3cc(OC)c(OC)c(OC)c3CC[C@@H]2O)cc1C(N)=O`, the negative-log IC50 (pIC50) in the series on HT-29 [2] is 6.26; in the series on SK-OV-3 it was 5.84.

For `COc1ccc(/C=C2\c3cc(OC)c(OC)c(OC)c3CC[C@@H]2O)cc1O`, the pIC50 in the series with HT-29 [2] was 6.59; in the series with SK-OV-3 it was 5.97.

Turning to `COc1ccc2c(c1)CC[C@@H](O)/C2=C/c1cc(OC)c(OC)c(OC)c1`, on Tubulin, the IC50 was > 10000 nM. Moreover, the Stability entry in series [1] is reported as “Stable”. Also, the negative-log IC50 (pIC50) with HT-29 [2] was 6.05; with SK-OV-3, 5.69. Besides, in series [3], the remaining at 1.5 h, 15000 µM came out at 99.2%. Further, the remaining at 22 h, 15000 µM in series [4] amounted to 92%.

As to `COc1ccc(/C=C2\c3cc(OC)c(OC)c(OC)c3CC[C@H]2O)cc1[N+](=O)[O-]`, the negative logarithm of the IC50 (pIC50) with HT-29 [2] and in the series with SK-OV-3 was < 5.00 each time.

On to `COc1ccc(/C=C2\c3cc(OC)c(OC)c(OC)c3CC[C@H]2O)cc1O`, for which the negative logarithm of the IC50 (pIC50) in the series on HT-29 [2] is 6.10; in the series with SK-OV-3 it was 5.80.

At Tubulin, `COc1ccc2c(c1)CCC(=O)/C2=C/c1cc(OC)c(OC)c(OC)c1` registered a half-inhibitory concentration (IC50) of 3930 nM. Besides, the negative-log IC50 (pIC50) in the series on HT-29 [2] is 6.89; in the series on SK-OV-3 it was 8.70. The remaining at 1.5 h, 15000 µM in [3] turned out to be 52.8%.

`COc1ccc(/C=C2\c3cc(OC)c(OC)c(OC)c3CC[C@@H]2O)cc1N`: the pIC50 was 6.80 in the series on HT-29 [2] and 6.13 in the series on SK-OV-3.

For the molecule `COc1ccc(/C=C2\c3cc(OC)c(OC)c(OC)c3CC[C@@H]2O)cc1[N+](=O)[O-]`, the negative logarithm of the IC50 (pIC50) in the series with HT-29 [2] was 5.80; with SK-OV-3, 5.33.
